Legend:
U-251 = test: Antiproliferative activity against human U251 cells after 48 hrs; type: functional; details: U-251, 48 h
In short: (§1)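 NCI 60-cell-line screen. Lines grown in RPMI 1640 with 5% fetal bovine serum and 2 mM L-glutamine, plated at 5,000–40,000 cells/well according to doubling time, left 24 h at 37 °C in 5% CO2. Drug stocks in DMSO at 400-fold the top final concentration. Five 10-fold dilutions, 10−4 to 10−8 M, incubated 48 h. Growth read spectrophotometrically as net protein; GI50 taken as 50% reduction.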

M14 = test: Antiproliferative activity against human M14 cells after 48 hrs; type: functional; details: M14, 48 h
In short: (§2)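 NCI 60-cell screen. Cells were grown in RPMI 1640 with 5% FBS and 2 mM L-glutamine, then plated at 5,000–40,000 cells/well according to doubling time and preincubated for 24 h at 37 °C in 5% CO2. Compounds were dissolved in DMSO at 400× the top final concentration and tested at five 10-fold dilutions from 10−4 to 10−8 M for 48 h. Growth was read spectrophotometrically; GI50 is 50% net protein reduction.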

SK-MEL-28 = test: Antiproliferative activity against human SKMEL28 cells after 48 hrs; type: functional; details: SK-MEL-28, 48 h; in short: as §2
UACC-257 = test: Antiproliferative activity against human UACC257 cells after 48 hrs; type: functional; details: UACC-257, 48 h; in short: as §1
OVCAR-3 = test: Antiproliferative activity against human OVCAR-3 cells after 48 hrs; type: functional; details: OVCAR-3, 48 h; in short: as §2
OVCAR-4 = test: Antiproliferative activity against human OVCAR4 cells after 48 hrs; type: functional; details: OVCAR-4, 48 h; in short: as §2
OVCAR-5 = test: Antiproliferative activity against human OVCAR5 cells after 48 hrs; type: functional; details: OVCAR-5, 48 h; in short: as §2
SK-OV-3 = test: Antiproliferative activity against human SKOV3 cells after 48 hrs; type: functional; details: SK-OV-3, 48 h; in short: as §2
CAKI-1 = test: Antiproliferative activity against human CAKI1 cells after 48 hrs; type: functional; details: CAKI-1, 48 h; in short: as §2
RXF 393 = test: Antiproliferative activity against human RXF393 cells after 48 hrs; type: functional; details: RXF 393, 48 h; in short: as §2
UO-31 = test: Antiproliferative activity against human UO31 cells after 48 hrs; type: functional; details: UO-31, 48 h; in short: as §1
DU-145 = test: Antiproliferative activity against human DU145 cells after 48 hrs; type: functional; details: DU-145, 48 h; in short: as §2
[1] = Antiproliferative activity against human NCI-ADR-RES cells after 48 hrs; type: functional; in short: as §2
MDA-MB-231 = test: Antiproliferative activity against human MDA-MB-231 cells after 48 hrs; type: functional; details: MDA-MB-231, 48 h; in short: as §2
Hs-578T = test: Antiproliferative activity against human HS578T cells after 48 hrs; type: functional; in short: as §2
MDA-MB-435 = test: Antiproliferative activity against human MDA-MB-435 cells after 48 hrs; type: functional; details: Homo sapiens, MDA-MB-435, 48 h; in short: as §2
BT-549 = test: Antiproliferative activity against human BT549 cells after 48 hrs; type: functional; details: BT-549, 48 h; in short: as §2
T47D = test: Antiproliferative activity against human T47D cells after 48 hrs; type: functional; in short: as §1
NCI-H226 = test: Antiproliferative activity against human NCI-H226 cells after 48 hrs; type: functional; details: NCI-H226, 48 h; in short: as §2
NCI-H23 = test: Antiproliferative activity against human NCI-H23 cells after 48 hrs; type: functional; details: NCI-H23, 48 h; in short: as §2
NCI-H322M = test: Antiproliferative activity against human NCI-H322M cells after 48 hrs; type: functional; in short: as §2
COLO 205 = test: Antiproliferative activity against human COLO205 cells after 48 hrs; type: functional; details: COLO 205, 48 h; in short: as §2
HCT-15 = test: Antiproliferative activity against human HCT15 cells after 48 hrs; type: functional; details: Homo sapiens, HCT-15, 48 h; in short: as §2
HT-29 = test: Antiproliferative activity against human HT29 cells after 48 hrs; type: functional; details: HT-29, 48 h; in short: as §2
SF-268 = test: Antiproliferative activity against human SF268 cells after 48 hrs; type: functional; details: SF-268, 48 h; in short: as §2
SF-539 = test: Antiproliferative activity against human SF539 cells after 48 hrs; type: functional; details: SF-539, 48 h; in short: as §2
SNB-19 = test: Antiproliferative activity against human SNB19 cells after 48 hrs; type: functional; details: SNB-19, 48 h; in short: as §2
MCF7 = test: Antiproliferative activity against human MCF7 cells after 48 hrs; type: functional, cell-based; details: MCF7, 48 h
MOLT-4 = test: Antiproliferative activity against human MOLT4 cells after 48 hrs; type: functional; details: MOLT-4, 48 h; in short: as §2
A549 = test: Antiproliferative activity against human A549 cells after 48 hrs; type: functional; details: A549, 48 h; in short: as §2
[2] = read-out: Log LC50 (the source's name) (converted)

SMILES: C[C@H](NC(=O)CCCCCCCCCCCCCCC[n+]1ccccc1)[C@H](O)c1ccccc1.[Br-]
- GI50 (U-251): 2.95 µM
- CC50 (U-251; [2]): 38.9 µM
- TGI (U-251; read-out: Log TGI (converted)): 13.8 µM
- GI50 (M14): 6.31 µM
- LC50 (M14): 46.8 µM
- TGI (M14; read-out: Log TGI (converted)): 19.5 µM
- GI50 (SK-MEL-28): 2.34 µM
- LC50 (SK-MEL-28): 20.4 µM
- TGI (SK-MEL-28; read-out: Log TGI (converted)): 6.03 µM
- GI50 (UACC-257): 2.24 µM
- CC50 (UACC-257; [2]): 38.9 µM
- TGI (UACC-257; read-out: Log TGI (converted)): 8.32 µM
- GI50 (OVCAR-3): 1.32 µM
- LC50 (OVCAR-3): 26.3 µM
- TGI (OVCAR-3; read-out: Log TGI (converted)): 6.46 µM
- GI50 (OVCAR-4): 1.66 µM
- LC50 (OVCAR-4): 42.7 µM
- TGI (OVCAR-4; read-out: Log TGI (converted)): 12.3 µM
- GI50 (OVCAR-5): 11 µM
- CC50 (OVCAR-5; [2]): 51.3 µM
- TGI (OVCAR-5; read-out: Log TGI (converted)): 24 µM
- GI50 (SK-OV-3): 3.31 µM
- CC50 (SK-OV-3; [2]): 35.5 µM
- TGI (SK-OV-3; read-out: Log TGI (converted)): 12 µM
- GI50 (CAKI-1): 14.1 µM
- CC50 (CAKI-1; [2]): 53.7 µM
- TGI (CAKI-1; read-out: Log TGI (converted)): 27.5 µM
- GI50 (RXF 393): 12 µM
- CC50 (RXF 393; [2]): 74.1 µM
- TGI (RXF 393; read-out: Log TGI (converted)): 29.5 µM
- GI50 (UO-31): 28.8 µM
- LC50 (UO-31): > 100 µM
- TGI (UO-31; read-out: Log TGI (converted)): 95.5 µM
- GI50 (DU-145): 12.6 µM
- CC50 (DU-145; [2]): 50.1 µM
- TGI (DU-145; read-out: Log TGI (converted)): 25.1 µM
- GI50 [1]: > 100 µM
- LC50 [1]: > 100 µM
- TGI ([1]; read-out: Log TGI (converted)): > 100 µM
- GI50 (MDA-MB-231): 3.24 µM
- LC50 (50% lethal concentration) (MDA-MB-231): 42.7 µM
- TGI (MDA-MB-231; read-out: Log TGI (converted)): 33.1 µM
- GI50 (Hs-578T): 3.24 µM
- LC50 (Hs-578T): > 100 µM
- TGI (Hs-578T; read-out: Log TGI (converted)): 13.5 µM
- GI50 (MDA-MB-435): 2.63 µM
- LC50 (MDA-MB-435): 25.7 µM
- TGI (MDA-MB-435; read-out: Log TGI (converted)): 7.24 µM
- LC50 (BT-549): 8.71 µM
- TGI (BT-549; read-out: Log TGI (converted)): 0.851 µM
- GI50 (T47D): 0.933 µM
- CC50 (T47D; [2]): 58.9 µM
- TGI (T47D; read-out: Log TGI (converted)): 10.7 µM
- GI50 (NCI-H226): 6.46 µM
- CC50 (NCI-H226; [2]): 89.1 µM
- TGI (NCI-H226; read-out: Log TGI (converted)): 26.9 µM
- GI50 (NCI-H23): 2.95 µM
- CC50 (NCI-H23; [2]): 49 µM
- TGI (NCI-H23; read-out: Log TGI (converted)): 15.5 µM
- GI50 (NCI-H322M): 14.5 µM
- CC50 (NCI-H322M; [2]): 52.5 µM
- TGI (NCI-H322M; read-out: Log TGI (converted)): 31.6 µM
- GI50 (COLO 205): 1.05 µM
- CC50 (COLO 205; [2]): 31.6 µM
- TGI (COLO 205; read-out: Log TGI (converted)): 4.9 µM
- GI50 (HCT-15): 57.5 µM
- LC50 (HCT-15): > 100 µM
- TGI (HCT-15; read-out: Log TGI (converted)): > 100 µM
- GI50 (HT-29): 1.32 µM
- LC50 (HT-29): 34.7 µM
- TGI (HT-29; read-out: Log TGI (converted)): 11.7 µM
- GI50 (SF-268): 3.24 µM
- LC50 (SF-268): 43.7 µM
- TGI (SF-268; read-out: Log TGI (converted)): 13.2 µM
- GI50 (SF-539): 3.39 µM
- LC50 (SF-539): 39.8 µM
- TGI (SF-539; read-out: Log TGI (converted)): 14.1 µM
- GI50 (SNB-19): 3.09 µM
- CC50 (SNB-19; [2]): 38 µM
- TGI (SNB-19; read-out: Log TGI (converted)): 13.2 µM
- GI50 (MCF7): 1.48 µM
- LC50 (MCF7): 20.9 µM
- TGI (MCF7; read-out: Log TGI (converted)): 4.79 µM
- GI50 (MOLT-4): 4.9 µM
- LC50 (MOLT-4): 63.1 µM
- TGI (MOLT-4; read-out: Log TGI (converted)): 18.6 µM
- GI50 (A549): 5.13 µM
- CC50 (A549; [2]): 67.6 µM
- TGI (A549; read-out: Log TGI (converted)): 21.9 µM
